# pIC50: −log10 of the molar value.
# Experiments:
# [1] = system: Pseudomonas aeruginosa; assay: Antibacterial activity against multidrug-resistant/tobramycin-susceptible Pseudomonas aeruginosa isolate 86079; format: functional
# [2] = system: Streptococcus pneumoniae; assay: Antibacterial activity against Streptococcus pneumoniae ATCC 49619 after 24 hrs by microtitre broth dilution method; format: functional; conditions: ATCC 49619, 24 h
# [3] = system: Escherichia coli; assay: Antibacterial activity against gentamicin/tobramycin/ciprofloxacin-resistant Escherichia coli isolate CANWARD-2011 97615 harboring AAC3-2A after 24 hrs by microtitre broth dilution method; format: functional; conditions: isolate CANWARD-2011 97615, 24 h
# [4] = system: Acinetobacter baumannii; assay: Antibacterial activity against Acinetobacter baumannii isolate CAN-ICU 63169 after 24 hrs by microtitre broth dilution method; format: functional; conditions: isolate CAN-ICU 63169, 24 h
# [5] = system: Pseudomonas aeruginosa; assay: Antibacterial activity against multidrug/extremely drug-resistant/colistin-susceptible Pseudomonas aeruginosa isolate 264-104354; format: functional
# [6] = system: Pseudomonas aeruginosa; assay: Antibacterial activity against multidrug/extremely drug-resistant/colistin-susceptible Pseudomonas aeruginosa isolate 100036; format: functional
# [7] = system: Stenotrophomonas maltophilia; assay: Antibacterial activity against Stenotrophomonas maltophilia isolate CAN-ICU 62584 after 24 hrs by microtitre broth dilution method; format: functional; conditions: isolate CAN-ICU 62584, 24 h
# [8] = system: Enterococcus faecium; assay: Antibacterial activity against Enterococcus faecium ATCC 27270 after 24 hrs by microtitre broth dilution method; format: functional; conditions: ATCC 27270, 24 h
# [9] = system: Pseudomonas aeruginosa; assay: Antibacterial activity against multidrug-resistant/tobramycin-susceptible Pseudomonas aeruginosa isolate 86053; format: functional
# [10] = system: Pseudomonas aeruginosa; assay: Antibacterial activity against gentamicin/tobramycin-resistant Pseudomonas aeruginosa isolate CANWARD-2011 96846 after 24 hrs by microtitre broth dilution method; format: functional; conditions: isolate CANWARD-2011 96846, 24 h
# [11] = system: Klebsiella pneumoniae; assay: Antibacterial activity against Klebsiella pneumoniae ATCC 13883 after 24 hrs by microtitre broth dilution method; format: functional; conditions: ATCC 13883, 24 h
# [12] = system: Staphylococcus epidermidis; assay: Antibacterial activity against methicillin-susceptible Staphylococcus epidermidis isolate CANWARD-2008 81388 after 24 hrs by microtitre broth dilution method; format: functional; conditions: isolate CANWARD-2008 81388, 24 h
# [13] = system: Pseudomonas aeruginosa; assay: Antibacterial activity against multidrug/extremely drug-resistant/colistin-susceptible Pseudomonas aeruginosa isolate 259-96918; format: functional
# [14] = system: Pseudomonas aeruginosa; assay: Antibacterial activity against multidrug/extremely drug-resistant/colistin-susceptible Pseudomonas aeruginosa isolate 260-97103; format: functional
# [15] = system: Staphylococcus aureus; assay: Antibacterial activity against methicillin-resistant Staphylococcus aureus ATCC 33592 after 24 hrs by microtitre broth dilution method; format: functional; conditions: ATCC 33592, 24 h
# [16] = system: Pseudomonas aeruginosa; assay: Antibacterial activity against multidrug-resistant/tobramycin-susceptible Pseudomonas aeruginosa isolate 86052; format: functional
# [17] = system: Pseudomonas aeruginosa; assay: Antibacterial activity against Pseudomonas aeruginosa PAO1; format: functional
# [18] = system: Escherichia coli; assay: Antibacterial activity against Escherichia coli ATCC 25922 after 24 hrs by microtitre broth dilution method; format: functional; conditions: ATCC 25922, 24 h
# [19] = system: Staphylococcus epidermidis; assay: Antibacterial activity against methicillin-resistant Staphylococcus epidermidis isolate CAN-ICU 61589 after 24 hrs by microtitre broth dilution method; format: functional; conditions: isolate CAN-ICU 61589, 24 h
# [20] = system: Escherichia coli; assay: Antibacterial activity against gentamicin-resistant Escherichia coli isolate CAN-ICU 61714 after 24 hrs by microtitre broth dilution method; format: functional; conditions: isolate CAN-ICU 61714, 24 h
# [21] = system: Pseudomonas aeruginosa; assay: Antibacterial activity against multidrug-resistant/tobramycin-susceptible Pseudomonas aeruginosa isolate 86067; format: functional
# [22] = system: Enterococcus faecalis; assay: Antibacterial activity against Enterococcus faecalis ATCC 29212 after 24 hrs by microtitre broth dilution method; format: functional; conditions: ATCC 29212, 24 h
# [23] = system: Pseudomonas aeruginosa; assay: Antibacterial activity against multidrug-resistant/tobramycin-susceptible Pseudomonas aeruginosa isolate 83182; format: functional
# [24] = system: Pseudomonas aeruginosa; assay: Antibacterial activity against Pseudomonas aeruginosa ATCC 27853 after 24 hrs by microtitre broth dilution method; format: functional; conditions: ATCC 27853, 24 h
# [25] = system: Escherichia coli; assay: Antibacterial activity against amikacin-resistant Escherichia coli isolate CAN-ICU 63074 after 24 hrs by microtitre broth dilution method; format: functional; conditions: isolate CAN-ICU 63074, 24 h
# [26] = system: Pseudomonas aeruginosa; assay: Antibacterial activity against multidrug/extremely drug-resistant/colistin-susceptible Pseudomonas aeruginosa isolate 101885; format: functional
# [27] = system: Pseudomonas aeruginosa; assay: Antibacterial activity against pandrug-resistant Pseudomonas aeruginosa isolate 91433; format: functional
# [28] = system: Pseudomonas aeruginosa; assay: Antibacterial activity against multidrug/extremely drug-resistant/colistin-susceptible Pseudomonas aeruginosa isolate 262-101856; format: functional
# [29] = system: Staphylococcus aureus; assay: Antibacterial activity against Staphylococcus aureus ATCC 29213 after 24 hrs by microtitre broth dilution method; format: functional; conditions: ATCC 29213, 24 h
# [30] = system: Pseudomonas aeruginosa; assay: Antibacterial activity against multidrug-resistant/tobramycin-susceptible Pseudomonas aeruginosa isolate 80621; format: functional
# [31] = system: Pseudomonas aeruginosa; assay: Antibacterial activity against multidrug-resistant/tobramycin-susceptible Pseudomonas aeruginosa isolate 92014; format: functional
# [32] = system: Pseudomonas aeruginosa; assay: Antibacterial activity against multidrug-resistant/tobramycin-susceptible Pseudomonas aeruginosa isolate 85322; format: functional
# [33] = system: Pseudomonas aeruginosa; assay: Antibacterial activity against multidrug-resistant/tobramycin-susceptible Pseudomonas aeruginosa isolate 86141; format: functional
# [34] = system: Pseudomonas aeruginosa; assay: Antibacterial activity against multidrug-resistant/tobramycin-susceptible Pseudomonas aeruginosa isolate 79199; format: functional
# [35] = system: Pseudomonas aeruginosa; assay: Antibacterial activity against multidrug-resistant/tobramycin-susceptible Pseudomonas aeruginosa isolate 84745; format: functional
# [36] = system: Pseudomonas aeruginosa; assay: Antibacterial activity against pandrug-resistant Pseudomonas aeruginosa isolate 101243; format: functional
# [37] = system: Pseudomonas aeruginosa; assay: Antibacterial activity against multidrug-resistant/tobramycin-susceptible Pseudomonas aeruginosa isolate 108590; format: functional
# [38] = system: Pseudomonas aeruginosa; assay: Induction of cytoplasmic membrane depolarization in Pseudomonas aeruginosa PAO1 by DiSC3(5) dye based fluorescence assay; format: functional
# [39] = system: Pseudomonas aeruginosa; assay: Antibacterial activity against gentamicin-resistant Pseudomonas aeruginosa isolate CAN-ICU 62308 after 24 hrs by microtitre broth dilution method; format: functional; conditions: isolate CAN-ICU 62308, 24 h
# [40] = Inhibition of circular DNA translation in Escherichia coli S30 extract after 60 mins by luciferase reporter gene assay
# Summary of the method: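 Translation was run in an E. coli S30 extract with a luciferase read-out. Luminescence is expressed as a percentage of the no-antibiotic control, taken as 100%.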
# [41] = Inhibition of Pseudomonas aeruginosa DNA gyrase A assessed as inhibition of DNA supercoiling using PBR322 DNA as substrate after 30 mins by SYBR Gold staining based agarose gel electrophoresis
Compound,MIC [1],MIC [2],MIC [3],MIC [4],MIC [5],MIC [6],MIC [7],MIC [8],MIC [9],MIC [10],MIC [11],MIC [13],MIC [14],MIC [16],MIC [17],MIC [21],MIC [23],MIC [26],MIC [27],MIC [28],further results
O=C(O)c1cn(C2CC2)c2cc(N3CCNCC3)c(F)cc2c1=O [CIPROFLOXACIN],> 16 µg/mL,1 µg/mL,256 µg/mL,2 µg/mL,16 to 32 µg/mL,64 µg/mL,32 µg/mL,8 µg/mL,> 16 µg/mL,4 µg/mL,≤ 0.25 µg/mL,256 µg/mL,16 to 64 µg/mL,> 16 µg/mL,< 0.2 µg/mL,4 µg/mL,4 µg/mL,32 µg/mL,4 to 8 µg/mL,16 to 32 µg/mL,MIC [12]: ≤ 0.25 µg/mL; MIC [15]: ≤ 0.25 µg/mL; MIC [18]: ≤ 0.25 µg/mL; MIC [19]: 128 µg/mL; MIC [20]: ≤ 0.25 µg/mL; MIC [22]: 1 µg/mL; MIC [24]: 1 µg/mL; MIC [25]: ≤ 0.25 µg/mL; MIC [29]: ≤ 0.25 µg/mL
CO/N=C(\C(=O)N[C@@H]1C(=O)N2C(C(=O)[O-])=C(C[N+]3(C)CCCC3)CS[C@H]12)c1csc(N)n1 [CEFEPIME],32 µg/mL,,,,32 µg/mL,4 µg/mL,,,64 µg/mL,,,> 64 µg/mL,16 µg/mL,16 µg/mL,,64 µg/mL,16 µg/mL,8 µg/mL,16 µg/mL,32 µg/mL,MIC [30]: 8 µg/mL; MIC [31]: 16 µg/mL; MIC [32]: 16 µg/mL; MIC [33]: 16 µg/mL; MIC [34]: 32 µg/mL; MIC [35]: 16 µg/mL; MIC [36]: 64 µg/mL
COLISTIN,1 µg/mL,,,,1 µg/mL,2 µg/mL,,,1 µg/mL,,,1 µg/mL,1 µg/mL,1 µg/mL,1 µg/mL,0.5 µg/mL,1 µg/mL,1 µg/mL,4 µg/mL,2 µg/mL,MIC [37]: 1 µg/mL; Activity [38]: Dose-dependent effect; MIC [30]: 2 µg/mL; MIC [31]: 1 µg/mL; MIC [32]: 1 µg/mL; MIC [33]: 1 µg/mL; MIC [34]: 1 µg/mL; MIC [35]: 2 µg/mL; MIC [36]: 1020 µg/mL
COc1c(N2C[C@@H]3CCCN(CCCCCCCCCCCCO[C@H]4[C@@H](O[C@@H]5[C@@H](O)[C@H](O[C@H]6O[C@H](CN)[C@@H](O)C[C@H]6N)[C@@H](N)C[C@H]5N)O[C@H](CO)[C@@H](O)[C@@H]4N)[C@@H]3C2)c(F)cc2c(=O)c(C(=O)O)cn(C3CC3)c12.Cl.Cl.Cl.Cl.Cl,,32 µg/mL,128 µg/mL,128 µg/mL,32 µg/mL,,> 128 µg/mL,16 µg/mL,,> 128 µg/mL,4 µg/mL,> 32 µg/mL,> 32 µg/mL,,> 32 µg/mL,,,,,32 µg/mL,MIC [12]: 2 µg/mL; MIC [15]: 8 µg/mL; MIC [18]: 4 µg/mL; MIC [19]: 8 µg/mL; MIC [39]: 128 µg/mL; MIC [20]: 64 µg/mL; pIC50 [40]: 6.89; MIC [22]: 32 µg/mL; pIC50 [41]: 5.68; MIC [24]: 16 µg/mL; MIC [25]: 32 µg/mL; MIC [29]: 4 µg/mL

# Source: ChEMBL document CHEMBL3856229, “Hybrid Antibiotic Overcomes Resistance in P. aeruginosa by Enhancing Outer Membrane Penetration and Reducing Efflux” (J Med Chem, 2016)
